Calls of active or inactive are those of the source. The rule behind the calls is not given here.
Legend:
(UniProt A0A8D1M4K5) = assay: Inhibition of pig plasma kallikrein using fluorogenic H-Pro-Phe-Arg-AMC peptide as substrate preincubated for 15 mins followed by substrate addition measured by fluorescence-based assay; design: species or system Sus scrofa; details: read-out: Ki(app)
Plasma kallikrein [1] = target: Plasma kallikrein (Homo sapiens, UniProt P03952); assay: Inhibition of human plasma kallikrein using fluorogenic H-Pro-Phe-Arg-AMC peptide as substrate preincubated for 15 mins followed by substrate addition measured by fluorescence-based assay; details: read-out: Ki(app)
Plasma kallikrein [2] = target: Plasma kallikrein (Rattus norvegicus, UniProt P14272); assay: Inhibition of recombinant Sprague-Dawley rat plasma kallikrein using fluorogenic H-Pro-Phe-Arg-AMC peptide as substrate preincubated for 15 mins followed by substrate addition measured by fluorescence-based assay; details: read-out: Ki(app)
Prothrombin = Prothrombin (Homo sapiens, UniProt P00734); assay: Inhibition of recombinant human alpha thrombin using fluorogenic peptide as substrate by fluorescence based assay
Method in brief: (§1)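 Panel of human serine proteases. Substrates and assay conditions followed each supplier's recommendations. Peptides were first screened at 50 μM. Where inhibition was detectable, hydrolytic activity was measured across a range of peptide concentrations. Ki was obtained by fitting to the tight-binding inhibitor rate equation.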

[3] = Half life in New Zealand white rabbit eye at 2 mg/ml, administered via ivt injection by HPLC analysis; assay type: ADME, tissue-based, Oryctolagus cuniculus; details: topical or ocular
Method in brief: (§2)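 Male New Zealand White rabbits (10 weeks old, ~2 kg) received one 50 μL intravitreal injection per eye of peptide at 2 mg/mL in 50 mM sodium phosphate, pH 7.2. Animals were sacrificed at 15 min, 1, 4, 8, 24, 48 and 96 h (3 per time point). Whole vitreous was homogenized, clarified, 0.2 μm filtered and assayed by LC-MS/MS, with a lower limit of detection of 1 ng/mL in vitreous.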

Coagulation factor X = Coagulation factor X (Homo sapiens, UniProt P00742); assay: Inhibition of recombinant human C-terminal 10His-tagged factor Xa (24 to 488 residues) expressed in baculovirus derived insect sf21 cells using fluorogenic Mca-RPKPVE-Nval-WRK(Dnp)-NH2 peptide as substrate by fluorescence based assay
Method in brief: (§3)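 Human serine proteases were assayed with substrates and conditions set by each supplier's recommendations. Peptides were first screened at 50 μM. Where inhibition was detected, Ki was determined from activity across peptide concentrations using a tight-binding rate equation.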

Cathepsin G = target: T1, Cathepsin G (Homo sapiens, UniProt P08311); assay: Inhibition of recombinant human Cathepsin-G; method in brief: as §1
T1 sequence (P08311 whole entry): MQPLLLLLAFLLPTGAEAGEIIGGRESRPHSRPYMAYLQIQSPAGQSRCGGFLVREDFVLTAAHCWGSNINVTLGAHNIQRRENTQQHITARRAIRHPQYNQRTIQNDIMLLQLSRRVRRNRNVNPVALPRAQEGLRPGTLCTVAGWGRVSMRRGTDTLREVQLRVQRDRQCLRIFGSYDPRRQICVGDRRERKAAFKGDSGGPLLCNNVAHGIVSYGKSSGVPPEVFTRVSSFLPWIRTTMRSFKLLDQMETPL

[4] = Drug level in New Zealand white rabbit contralateral eye vitreous humor at 2 mg/ml, administered via ivt injection by LC-MS/MS analysis; assay type: ADME, tissue-based, Oryctolagus cuniculus; details: in vivo, topical_or_ocular
Kallikrein-6 = Kallikrein-6 (Homo sapiens, UniProt Q92876); assay: Inhibition of recombinant human C-terminal His-tagged KLK6 isoform 1 (1 to 244 residues) expressed in HEK293 cells using fluorogenic Boc-QARAMC peptide as substrate by fluorescence based assay; method in brief: as §3
Plasma kallikrein [5] = target: Plasma kallikrein (Mus musculus, UniProt P26262)
Cynomolgus monkey = assay: Toxicity in cynomolgus monkey at 1.25 ug administered as systemic dose; design: species or system Macaca fascicularis; details: in vivo
[6] = Half life in mouse plasma at 4 uM measured up to 24 hrs by LC-MS/MS analysis; assay type: ADME, cell-free
Method in brief: (§4)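 Peptide from a 0.16 mM DMSO stock was added to human, rat or mouse plasma (final 4 μM) or to homogenized human vitreous (final 1 μM), with internal standard. Samples were incubated at 37 °C for up to 24 h and extracted with water/acetonitrile/methanol 1:3:3.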

[7] = Volume of distribution at steady state in Sprague-Dawley rat at 5 mg/kg, iv measured up to 240 mins post dose by LC-MS/MS analysis; assay type: ADME, organism-based; details: in vivo, read-out: Vdss
Method in brief: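 Male Sprague-Dawley rats, 2 per group, given 5 mg/kg intravenously. Blood sampled through tail-vein cannulae at 5, 10, 20, 30, 60, 120, 180 and 240 min into EDTA tubes and spun to plasma.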

[8] = Half life in rat plasma at 4 uM measured up to 24 hrs by LC-MS/MS analysis; assay type: ADME, cell-free; method in brief: as §4
[9] = Half life in human plasma at 4 uM measured up to 24 hrs by LC-MS/MS analysis; assay type: ADME, cell-free; method in brief: as §4
[10] = Half life in Sprague-Dawley rat at 5 mg/kg, iv by LC-MS/MS analysis; assay type: ADME, organism-based; details: in vivo
Method in brief: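 Groups of 2 male Sprague-Dawley rats were dosed IV at 5 mg/kg. Serial tail-vein blood was drawn into EDTA at 5–240 min, and plasma peptide was quantified by LC-MS/MS against 16–4000 ng/mL calibration lines in rat plasma. AUC was calculated by the trapezoidal method.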

[11] = Drug level in New Zealand white rabbit ipsialateral eye vitreous humor at 2 mg/ml, administered via ivt injection at late time point measured up to 100 hrs by LC-MS/MS analysis; assay type: ADME, tissue-based, Oryctolagus cuniculus; details: ipsilateral eye vitreous humor, topical or ocular, read-out: Drug uptake; method in brief: as §2
Rattus norvegicus [12] = assay: Antiinflammatory activity in Sprague-Dawley rat assessed as inhibition carrageenan-induced paw edema at 30 mg/kg, ip pretreated for 15 mins followed by carrageenan challenge measured at 4 hrs post carrageenan challenge; assay type: functional
Method in brief: (§5)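 Male Sprague-Dawley rats received peptide IP (30, 10 or 3 mg/kg), or indomethacin IP at 5 mg/kg, 15 min before subplantar carrageenan. Paw volume was followed over time against a vehicle group.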

Rattus norvegicus [13] = assay: Antiinflammatory activity in ip dosed Sprague-Dawley rat carrageenan-induced paw edema model assessed as inhibition of edema pretreated for 15 mins followed by carrageenan challenge measured up to 6 hrs; assay type: functional, organism-based; method in brief: as §5
Rattus norvegicus [14] = assay: Antiinflammatory activity in Sprague-Dawley rat assessed as inhibition carrageenan-induced paw edema at 30 mg/kg, ip pretreated for 15 mins followed by carrageenan challenge measured at 6 hrs post carrageenan challenge; assay type: functional; method in brief: as §5
Rattus norvegicus [15] = assay: Antiinflammatory activity in Sprague-Dawley rat carrageenan-induced paw edema model assessed as inhibition of paw edema AUC (0 to 2 hrs) at 10 to 30 mg/kg, ip pretreated for 15 mins followed by carrageenan challenge; assay type: functional, organism-based; method in brief: as §5
Plasma = assay: Anti-coagulating activity in factor 8-deficient human plasma assessed as increase in coagulation time at 10 uM by aPTT assay; assay type: functional
Method in brief: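 Clotting time measured on a coagulation analyzer using actin FS, 0.025 M CaCl2, FVIII-deficient human plasma and Owren's Veronal Buffer pH 7.35, run per the manufacturer's instructions. Peptide tested from zero (vehicle) up to 10 μM. Each point is the mean ± SD of triplicates.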

Ki (Prothrombin) | half-life [3] | Ki (Coagulation factor X) | Ki (Cathepsin G) | Ki (Kallikrein-6) | half-life at 4 µM [6] | Vd [7] | half-life at 4 µM [8] | half-life at 4 µM [9] | half-life [10] | SMILES | further results
> 50 µM | 1320 min | 23 µM | > 50 µM | > 50 µM |  |  |  |  |  | CC[C@H](C)[C@@H]1NC(=O)[C@H](CC(=O)O)NC(=O)[C@@H]2CCCN2C(=O)[C@H](Cc2ccc(O)cc2)NC(=O)[C@H](Cc2ccc(O)cc2)NC(=O)[C@H](C(C)C)NC(=O)[C@@H]2CSCc3cc(cc(c3)CSC[C@@H](C(=O)N[C@@H](C)C(=O)N(C)CC(=O)N(C)CC(=O)N(C)CC(=O)N[C@H](CCCNC(=N)N)C(=O)N[C@H](CCCNC(=N)N)C(=O)O)NC1=O)CSC[C@H](NC(C)=O)C(=O)N[C@@H](CO)C(=O)N[C@@H](Cc1ccccc1)C(=O)N1CCC1C(=O)N[C@@H](Cc1ccc(O)cc1)C(=O)N[C@@H](CCCCNC(=N)N)C(=O)N2 (some centres not stated) | Ki ((UniProt A0A8D1M4K5)): 300 nM; Ki (Plasma kallikrein [1]): 0.25 nM; Ki (Plasma kallikrein [2]): 5.5 nM; Drug uptake [4]: 1 ng/mL; Ki (Plasma kallikrein [5]): 45 nM
 | 2340 min |  |  |  | > 1440 min | 0.44 L/kg | > 1440 min | > 1440 min | 48 min | CC(=O)N[C@H]1CSCc2cc3cc(c2)CSC[C@H](NC(=O)[C@H](CCCCNC(=N)N)NC(=O)[C@H](Cc2ccc(O)cc2)NC(=O)[C@@H]2CCN2C(=O)[C@H](Cc2ccccc2)NC(=O)[C@H](CO)NC1=O)C(=O)N[C@@H](C)CN[C@@H](Cc1cnc[nH]1)C(=O)N[C@@H](CCC(N)=O)C(=O)N[C@@H](CC(=O)O)C(=O)N[C@@H](CC(C)C)C(=O)N[C@H](C(=O)O)CSC3 | Activity (Cynomolgus monkey): Non-Toxic; concentration at 100 h [11]: 8 µM
> 50 µM |  | > 50 µM | > 50 µM | > 50 µM | > 1440 min | 0.93 L/kg | > 1440 min | > 1440 min | 78 min | CC(=O)N[C@H]1CSCc2cc3cc(c2)CSC[C@H](C(=O)N[C@@H](C)C(=O)N(C)CC(=O)N(C)CC(=O)N(C)CC(=O)N[C@H](CCCNC(=N)N)C(=O)N[C@H](CCCNC(=N)N)C(=O)O)NC(=O)[C@H](CC(C)C)NC(=O)[C@@H]2CCCN2C(=O)[C@H](C)NC(=O)[C@H](CC(=O)O)NC(=O)[C@H](Cc2c[nH]c4ccccc24)NC(=O)[C@@H]2CCCN2C(=O)[C@H](CSC3)NC(=O)[C@H](Cc2c[nH]c3ccccc23)NC(=O)[C@@H]2CCCN2C(=O)[C@H](CC(N)=O)NC(=O)[C@H](Cc2c[nH]c3ccccc23)NC(=O)[C@H]([C@@H](C)O)NC(=O)[C@H](CC(N)=O)NC1=O | inhibition in vivo at 30 mg/kg (Rattus norvegicus [12]): 60%; inhibition (Rattus norvegicus [13]): Dose-dependent effect; inhibition in vivo at 30 mg/kg (Rattus norvegicus [14]): 64%; inhibition (Rattus norvegicus [15]): Active; Activity (Plasma): < 5%
